The subject of data set [1] is Escherichia coli. Put plainly: Antibacterial activity against Escherichia coli ATCC 25922 after 16 to 20 hrs by two fold serial dilution method. Format: functional. The essentials: (§1)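 MIC as lowest concentration giving complete inhibition of growth after 20 h; at least three independent experiments, each in duplicate.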
Data set [2] relates to Pseudomonas aeruginosa. Kind of data set: Antibacterial activity against Pseudomonas aeruginosa ATCC 27853 after 16 to 20 hrs by two fold serial dilution method. It is filed as functional. A digest of the protocol:
as §1

Data set [3] deals with Klebsiella pneumoniae. Put plainly: Antibacterial activity against Klebsiella pneumoniae ATCC 13383 after 16 to 20 hrs by two fold serial dilution method. Format: functional. A digest of the protocol: as §1
Data set [4] deals with Staphylococcus aureus. Put plainly: Antibacterial activity against methicillin-resistant Staphylococcus aureus ATCC 33591 after 16 to 20 hrs by two fold serial dilution method. Format: functional. The essentials:
(§2)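 Broth MIC: the lowest concentration giving complete growth inhibition after 20 h. Run at least three times, in duplicate each time.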

Data set [5] has as its system Staphylococcus epidermidis. Put plainly: Antibacterial activity against methicillin-resistant Staphylococcus epidermidis RP62A after 16 to 20 hrs by two fold serial dilution method. Format: functional. A digest of the protocol: as §2
For data set [6], the system named is Enterococcus faecalis. Kind of data set: Antibacterial activity against vancomycin resistant Enterococcus faecalis ATCC 700802 after 16 to 20 hrs by two fold serial dilution method. It is filed as functional. The essentials: as §2
A short description of data set [7]: Hemolytic activity in human RBC after 1 hr. Format: ADME, cell-based, Erythrocyte. The settings on record: human red blood cells. A digest of the protocol:
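Fresh K2EDTA human RBCs, PBS-washed, as 5% v/v suspension mixed 1:1 with compound dilutions, 37 °C for 1 h. Supernatant after centrifugation diluted in PBS, A540 read. % hemolysis relative to 2% Triton X-100 (positive) and PBS (negative). At least three runs, each in duplicate.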

The nature of data set [8]: Cytotoxicity against human HK2 cells assessed as cell viability after 24 hrs by MTT assay. It is filed as toxicity, cell-based, HK-2. A digest of the protocol: (§3)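 Cells seeded at 5×10^4 per well and left 12 h, then exposed 24 h to compound at 100, 50, 25, 12.5 or 6.25 μg/mL diluted in medium. Medium replaced, MTT added for 4 h, solubilized 12 h at 37 °C, A550 read; viability % = (A − Ablank)/(Acontrol − Ablank) × 100. Run at least three times.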
For orientation: Tetrazolium dyes change colour on reduction, which living cells bring about.

Data set [9] can be described thus: Cytotoxicity against human K562 cells assessed as cell viability after 24 hrs by MTT assay. Format: toxicity, cell-based. The essentials:
as §3

Data set [10] can be described thus: Selectivity ratio of IC50 for human HK2 cells to MIC for methicillin-resistant Staphylococcus aureus ATCC 33591. It is filed as ADME, cell-based.
Data set [11] can be described thus: Selectivity ratio of IC50 for human K562 cells to MIC for methicillin-resistant Staphylococcus aureus ATCC 33591. It is filed as ADME, cell-based.
The subject of data set [12] is Staphylococcus aureus. Kind of data set: Bactericidal activity against methicillin-resistant Staphylococcus aureus ATCC 33591 assessed as disruption of bacterial membrane at 25 ug/ml after 2 hrs by DAPI staining based fluorescence microscopy. It is filed as functional. A digest of the protocol:
(§4)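 Mid-log MRSA was exposed to compound at 37 °C for 2 h, pelleted and washed three times in PBS. Cells were stained sequentially with PI (5 µg/mL) and DAPI (10 µg/mL), 15 min each on ice in the dark. Imaged with a 100× oil objective; DAPI channel 460 nm, PI channel 620 nm.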

The subject of data set [13] is Staphylococcus aureus. Kind of data set: Bactericidal activity against methicillin-resistant Staphylococcus aureus ATCC 33591 assessed as disruption of bacterial membrane at 25 ug/ml after 2 hrs by propidium iodide staining based fluorescence microscopy. Format: functional. A digest of the protocol:
as §4

Data set [14] concerns Staphylococcus aureus. Put plainly: Bactericidal activity against methicillin-resistant Staphylococcus aureus ATCC 33591 for 10 mins to 2 hrs by time kill assay. It is filed as functional. The essentials: (§5)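 MRSA grown to mid-log in TSB was diluted to 10^6 CFU/mL. […] Samples were diluted 10^2–10^4-fold and plated on TSB agar. CFU were counted after overnight incubation at 37 °C and plotted against time.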

Data set [15] deals with Staphylococcus aureus. Put plainly: Bactericidal activity against methicillin-resistant Staphylococcus aureus ATCC 33591 at 25 to 50 ug/ml for 10 mins to 2 hrs by time kill assay. Format: functional. A digest of the protocol:
as §5

Data set [16] deals with Staphylococcus aureus. Put plainly: Antibacterial activity against methicillin-resistant Staphylococcus aureus ATCC 33591 at 0.5 times MIC after 14 passages. It is filed as functional. The essentials: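 Resistance passaging: the starting MIC was measured as in the MIC assay. Bacteria from the 1/2 MIC well seeded the next day's assay. Repeated daily for 14 passages.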

Data set [17] concerns Escherichia coli. Put plainly: Inhibition of biofilm formation in Escherichia coli ATCC 25922 at 0.6 ug/ml incubated overnight by crystal violet staining based assay. Format: functional. A digest of the protocol: (§6)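 Overnight culture diluted 1:100 into 10% MHII broth, incubated with compound overnight at 37 °C. Growth read at OD600, then biomass stained with crystal violet; CV OD divided by growth OD and normalized to untreated control. Triplicate, mean ± STDEV.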

Data set [18] concerns Acinetobacter baumannii. Kind of data set: Inhibition of biofilm formation in Acinetobacter baumannii at 0.6 ug/ml incubated overnight by crystal violet staining based assay. Format: functional. The essentials: as §6
The subject of data set [19] is Escherichia coli. Kind of data set: Inhibition of biofilm formation in Escherichia coli ATCC 25922 at 2 ug/ml incubated overnight by crystal violet staining based assay. It is filed as functional. A digest of the protocol: as §6
The test system of data set [20] is Acinetobacter baumannii. Kind of data set: Inhibition of biofilm formation in Acinetobacter baumannii at 2 ug/ml incubated overnight by crystal violet staining based assay. It is filed as functional. A digest of the protocol: as §6
In data set [21] the test system is Staphylococcus aureus. Put plainly: Antibacterial activity against methicillin-resistant Staphylococcus aureus induced ventilator-associated pneumonia bearing Wistar rat model assessed as reduction in lung infiltrated proinflammatory cells at 10 mg/kg, iv measured after 1 to 3 days by hematoxylin and eosin staining based light microscopy. It is filed as functional, organism-based. A digest of the protocol: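 Male Wistar rats (6‒8 weeks, ~200 g) were fasted at least 12 h and given urethane 1 g/kg i.p. Pneumonia was induced by slow intratracheal injection of 100 μL PBS with 2×10^5 CFU/mL MRSA under mechanical ventilation. Compound was given at 10 mg/kg i.v. via tail vein. H&E-stained lung sections were scored for neutrophil infiltration and alveolar integrity over time, five random sections each.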

Data set [22] concerns Rattus norvegicus. Put plainly: Antiinflammatory activity in methicillin-resistant Staphylococcus aureus induced ventilator-associated pneumonia bearing Wistar rat model assessed as reduction in TNF-alpha levels in bronchoalveolar lavage fluid at 10 mg/kg, iv measured after 1 to 3 days by ELISA. It is filed as functional, organism-based. The essentials:
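Same MRSA pneumonia rat model with 10 mg/kg i.v. tail-vein dosing. Rats were sacrificed and exsanguinated. Lungs were lavaged through a tracheal needle with 1 mL sterile PBS for six cycles. Specimens were homogenized and TNF-α was measured by ELISA.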

In brackets after ≈: the same amount, converted by molar mass. Activity calls are given as the source filed them. No cut-off for these calls is given here.

Consider two molecules from ChEMBL document CHEMBL3853323, “Small Antimicrobial Agents Based on Acylated Reduced Amide Scaffold” (J Med Chem, 2016).

One may read the MIC as the lowest concentration found to suppress growth. Broadly, the HC50 is the concentration giving 50% haemolysis. High values mean less damage to red cells, low ones more damage to red cells. The IC50 is the concentration that inhibits the measured activity by half. Turning to `N=C(N)NCCC[C@H](N)C(=O)N[C@@H](Cc1ccccc1)CN(CC(=O)NCc1cccc2ccccc12)C(=O)c1ccc2ccccc2c1`, the MIC in data set [1] was found to be 50 µg/mL (≈ 76 µM); in [2] it was 25 µg/mL (≈ 38 µM); in [3], 25 µg/mL (≈ 38 µM); in data set [4], 25 µg/mL (≈ 38 µM); in data set [5], 12.5 µg/mL (≈ 19 µM); in [6], 25 µg/mL (≈ 38 µM). The molecule further gave an HC50 at 1 h in data set [7] of 300 µg/mL. For the same molecule, the IC50 at 24 h in [8] and in data set [9] was more than 100 µg/mL throughout.
By inhibition is commonly meant the relative decrease from the control value, in per cent. Take `NCCCC[C@H](N)C(=O)N[C@@H](Cc1ccccc1)CN(CC(=O)NCC12CC3CC(CC(C3)C1)C2)C(=O)CC12CC3CC(CC(C3)C1)C2`: the MIC in [1] worked out at 3.12 µg/mL (≈ 4.73 µM); in data set [2], 6.25 µg/mL (≈ 9.47 µM); in data set [3], 6.25 µg/mL (≈ 9.47 µM); in data set [4], 1.56 µg/mL (≈ 2.36 µM); in data set [5] it was 3.12 µg/mL (≈ 4.73 µM); in data set [6] it was 6.25 µg/mL (≈ 9.47 µM). In addition, the HC50 at 1 h in [7] came to 85 µg/mL. The figures for the IC50 at 24 h in [8] and in data set [9] were 86.3 µg/mL (≈ 131 µM) and 83.2 µg/mL (≈ 126 µM), respectively. Moreover, the selectivity ratio in data set [10] and in data set [11] was more than 50 in each case. Moreover, the result in [12], in data set [13], in data set [15], in data set [16], in data set [21] and in data set [22] was Active. For the same molecule, the Activity entry in data set [14] was “Dose-dependent effect”. Besides, the inhibition at 0.6 µg/mL in data set [17] and in [18] was more than 50% in each case. Besides, the inhibition entry in data set [19] and in data set [20] was “Active” throughout.
